Measurements reported in ChEMBL document CHEMBL1127471, “Tricyclic analogues of acyclovir and ganciclovir. Influence of substituents in the heterocyclic moiety on the antiviral activity” (1994).
Values after ≈ are worked out from the molar mass of the structure shown.

Columns and labels:
Assay type in all cases: functional
Human alphaherpesvirus 1 [1] = assay: The minimum inhibitory concentration was measured on E6SM cells against TK-Herpes simplex virus type 1 (B2006 strain)
Procedure, shortened: (§1)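 Antiviral endpoint was the concentration reducing virus-induced cytopathicity by 50% in […] cell cultures. Values are means of two to six independent determinations.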

Vaccinia virus = assay: The minimum inhibitory concentration was measured on E6SM cells against Vaccinia virus; conditions: Orthopoxvirus vaccinia; procedure, shortened: as §1
Human alphaherpesvirus 3 [2] = assay: The minimum inhibitory concentration was measured on HEL cells against Varicella zoster virus (YS strain)
Procedure, shortened: (§2)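 Antiviral endpoint was the concentration reducing virus plaque formation by 50% in HEL cell cultures. Values are means of two to six independent determinations.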

Human alphaherpesvirus 3 [3] = assay: The minimum inhibitory concentration was measured on HEL cells against TK-Varicella zoster virus (07/1 strain); procedure, shortened: as §2
Human betaherpesvirus 5 = assay: The minimum inhibitory concentration was measured on HEL cells against Cytomegalovirus virus (AD-169 strain); procedure, shortened: as §2
[4] = The minimum inhibitory concentration was measured against Herpes simplex virus type 1 (KOS strain) on E6SM cells; conditions: Human alphaherpesvirus 1; procedure, shortened: as §1
HEL [5] = assay: The […] was measured on HEL cells in cell growth; conditions: Homo sapiens
E6SM = assay: The minimum inhibitory concentration was measured on E6SM cells for morphological alteration; conditions: Homo sapiens
Procedure, shortened: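 In uninfected E6SM cells, the value is the concentration giving a microscopically detectable change in normal cell morphology. Values are means of two to six independent determinations.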

Human alphaherpesvirus 1 [6] = assay: The minimum inhibitory concentration was measured on E6SM cells against Herpes simplex virus type 1 (F strain); procedure, shortened: as §1
Human alphaherpesvirus 3 [7] = assay: The minimum inhibitory concentration was measured on HEL cells against TK-Varicella zoster virus (YS-R strain); conditions: Human alphaherpesvirus 3, ys-r; procedure, shortened: as §2
Human alphaherpesvirus 3 [8] = assay: The minimum inhibitory concentration was measured on HEL cells against Varicella zoster virus (OKA strain); conditions: Human alphaherpesvirus 3, oka; procedure, shortened: as §2
[9] = The minimum inhibitory concentration was measured on E6SM cells against Herpes simplex virus type 1 (McIntyre strain); conditions: Human alphaherpesvirus 1; procedure, shortened: as §1
Human alphaherpesvirus 1 [10] = assay: The minimum inhibitory concentration was measured on E6SM cells against TK+/TK-Herpes simplex virus type 1 (VMW1837 strain); procedure, shortened: as §1
Cytomegalovirus = assay: The minimum inhibitory concentration was measured on HEL cells against Cytomegalovirus virus (Davis strain); conditions: Human betaherpesvirus 5; procedure, shortened: as §2
HEL [11] = assay: The minimum inhibitory concentration was measured on HEL cells against Cytomegalovirus virus (AD-169 strain); (<100>40); conditions: Homo sapiens; procedure, shortened: as §2
HEL [12] = assay: The minimum inhibitory concentration was measured on HEL cells against Cytomegalovirus virus (Davis strain); (<100>40); conditions: Homo sapiens; procedure, shortened: as §2
HEL [13] = assay: The minimum inhibitory concentration was measured on HEL cells against Cytomegalovirus virus (AD-169 strain); (<400>100); conditions: Homo sapiens; procedure, shortened: as §2

Compound | MIC (Human alphaherpesvirus 1 [1]) [µg/mL] | MIC (Vaccinia virus) [µg/mL] | MIC (Human alphaherpesvirus 3 [2]) [µg/mL] | MIC (Human alphaherpesvirus 3 [3]) [µg/mL] | MIC (Human betaherpesvirus 5) [µg/mL] | MIC [4] [µg/mL] | MIC (HEL [5]) [µg/mL] | MIC (E6SM) [µg/mL] | MIC (Human alphaherpesvirus 1 [6]) [µg/mL] | MIC (Human alphaherpesvirus 3 [7]) [µg/mL] | MIC (Human alphaherpesvirus 3 [8]) [µg/mL] | MIC [9] [µg/mL] | MIC (Human alphaherpesvirus 1 [10]) [µg/mL] | MIC (Cytomegalovirus) [µg/mL] | MIC (HEL [11]) [µg/mL] | MIC (HEL [12]) [µg/mL] | MIC (HEL [13]) [µg/mL]
Nc1nc2c(ncn2COCCO)c(=O)[nH]1 [ACYCLOVIR] | 70 (≈ 311 µM) | > 180 | 0.38 (≈ 1.69 µM) | 13.7 (≈ 60.8 µM) | 13.2 (≈ 58.6 µM) | 0.02 (≈ 0.0888 µM) | > 200 | 350 (≈ 1550 µM) | 0.004 (≈ 0.0178 µM) | 4.7 (≈ 20.9 µM) | 0.18 (≈ 0.799 µM) | 0.07 (≈ 0.311 µM) | 5 (≈ 22.2 µM) |  |  |  | 
CC(C)(C)c1cn2c(O)c3c(nc2n1)N(COC(CO)CO)CN3 | > 70 | > 135 | > 20 | 50 (≈ 148 µM) | > 50 | 0.035 (≈ 0.104 µM) | > 200 | > 175 | 0.1 (≈ 0.296 µM) | 50 (≈ 148 µM) | 5 (≈ 14.8 µM) | 0.1 (≈ 0.296 µM) | 0.7 (≈ 2.07 µM) | > 50 |  |  | 
OCCOCN1CNc2c1nc1nc(-c3ccc(Br)cc3)cn1c2O |  | > 70 | 4 (≈ 9.85 µM) | 125 (≈ 308 µM) |  | 0.6 (≈ 1.48 µM) | > 200 | ≥ 70 | 2 (≈ 4.92 µM) | 230 (≈ 566 µM) | 1 (≈ 2.46 µM) | 0.2 (≈ 0.492 µM) | > 70 |  | > 40 | > 40 | 
Cc1cn2c(O)c3c(nc2n1)N(COCCO)CN3 | 127 (≈ 479 µM) | > 190 | 9.4 (≈ 35.4 µM) | > 50 | > 50 | 0.8 (≈ 3.02 µM) | > 200 | > 190 | 0.58 (≈ 2.19 µM) | 70 (≈ 264 µM) | 4.6 (≈ 17.3 µM) | 1 (≈ 3.77 µM) | 40 (≈ 151 µM) | > 50 |  |  | 
OCCOCN1CNc2c1nc1nc(-c3ccccc3)cn1c2O |  | > 100 | 1.4 (≈ 4.28 µM) | 67 (≈ 205 µM) |  | 0.4 (≈ 1.22 µM) | 45 (≈ 137 µM) | > 100 | 0.7 (≈ 2.14 µM) | 67 (≈ 205 µM) | 1.3 (≈ 3.97 µM) | 0.2 (≈ 0.611 µM) | > 70 | 166 (≈ 507 µM) |  |  | > 100
OCC(CO)OCN1CNc2c1nc1nc(-c3ccc(-c4ccccc4)cc3)cn1c2O | > 60 | > 70 | > 50 | 25 (≈ 57.7 µM) | > 50 | 0.02 (≈ 0.0461 µM) | > 200 | > 85 | 0.01 (≈ 0.0231 µM) | 20 (≈ 46.1 µM) | 10 (≈ 23.1 µM) | 0.001 (≈ 0.00231 µM) | 2.7 (≈ 6.23 µM) | > 50 |  |  | 
OCC(CO)OCN1CNc2c1nc1nc(-c3ccccc3)cn1c2O | > 30 | > 90 | 3 (≈ 8.39 µM) | 3 (≈ 8.39 µM) | 20 (≈ 56 µM) | 0.02 (≈ 0.056 µM) | > 200 | > 175 | 0.005 (≈ 0.014 µM) | 1 (≈ 2.8 µM) | 0.4 (≈ 1.12 µM) | 0.005 (≈ 0.014 µM) | 0.5 (≈ 1.4 µM) | 7 (≈ 19.6 µM) |  |  | 
Cc1cnc2nc3c(c(O)n12)NCN3COCCO | > 50 | > 150 | > 50 | > 50 | > 50 | 2.1 (≈ 7.92 µM) | > 200 | > 100 | 0.1 (≈ 0.377 µM) | > 50 | > 50 | 0.5 (≈ 1.88 µM) | > 120 | > 50 |  |  | 
